Laboratory results: ChEMBL document CHEMBL2407079, “Potent DGAT1 Inhibitors in the Benzimidazole Class with a Pyridyl-oxy-cyclohexanecarboxylic Acid Moiety” (ACS Med Chem Lett, 2013)

Columns and labels:
[1] = target: T1, Diacylglycerol O-acyltransferase 1 (Mus musculus, UniProt Q9Z2A7); assay: Inhibition of mouse DGAT1
T1 sequence (Q9Z2A7 whole entry): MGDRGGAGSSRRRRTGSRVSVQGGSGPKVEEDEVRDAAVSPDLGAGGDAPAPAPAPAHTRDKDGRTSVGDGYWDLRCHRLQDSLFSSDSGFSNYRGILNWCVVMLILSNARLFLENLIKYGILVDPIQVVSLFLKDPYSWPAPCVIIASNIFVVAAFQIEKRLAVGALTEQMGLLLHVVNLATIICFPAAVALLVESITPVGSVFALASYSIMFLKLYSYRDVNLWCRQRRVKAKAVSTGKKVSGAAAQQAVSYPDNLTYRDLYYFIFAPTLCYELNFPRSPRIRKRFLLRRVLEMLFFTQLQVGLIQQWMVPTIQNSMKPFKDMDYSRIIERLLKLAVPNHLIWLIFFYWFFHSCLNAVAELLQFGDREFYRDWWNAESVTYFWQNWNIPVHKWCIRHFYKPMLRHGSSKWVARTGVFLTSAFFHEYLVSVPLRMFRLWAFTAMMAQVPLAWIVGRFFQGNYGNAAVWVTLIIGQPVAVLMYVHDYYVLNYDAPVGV

[2] = target: T2, Diacylglycerol O-acyltransferase 1 (Homo sapiens, UniProt O75907); assay: Inhibition of human DGAT1
T2 sequence (O75907 whole entry): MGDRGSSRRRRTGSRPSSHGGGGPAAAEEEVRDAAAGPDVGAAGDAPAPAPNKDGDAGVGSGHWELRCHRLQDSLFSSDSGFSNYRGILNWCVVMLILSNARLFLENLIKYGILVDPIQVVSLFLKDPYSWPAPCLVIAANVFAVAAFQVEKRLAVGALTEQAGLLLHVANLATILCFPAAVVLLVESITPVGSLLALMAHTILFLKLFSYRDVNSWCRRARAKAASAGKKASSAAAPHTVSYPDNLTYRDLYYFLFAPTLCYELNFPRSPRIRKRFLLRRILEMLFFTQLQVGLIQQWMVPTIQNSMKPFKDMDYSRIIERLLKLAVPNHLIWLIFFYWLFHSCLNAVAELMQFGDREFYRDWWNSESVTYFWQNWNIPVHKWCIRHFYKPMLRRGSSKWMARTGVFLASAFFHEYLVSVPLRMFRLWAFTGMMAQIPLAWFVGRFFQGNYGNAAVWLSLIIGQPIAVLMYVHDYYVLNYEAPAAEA

Mus musculus = assay: Reduction in triglyceride excursion in mouse at 10 mg/kg, po measured at 18 hrs by lipid tolerance test; type: functional; set-up: scale not given: the % may be the effect or the level left
How it was run: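 Mouse lipid tolerance test. Oral dose of 10 mg/kg as a suspension in 0.5% methylcellulose; triglyceride reduction read at 18 h.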

[3] = Lipophilicity, log D of the compound by HPLC analysis; type: physicochemical
Rattus norvegicus = assay: Dose normalized AUC in Sprague-Dawley rat at 1 mg/kg, iv and 2 mg/kg, po; type: ADME, organism-based; conditions: in vivo
How it was run: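 Sprague–Dawley rats; 1 mg/kg iv and 2 mg/kg p.o., both as solutions in EtOH/PEG400/water (10:50:40). Plasma AUC measured for the parent and, where applicable, for the epimerized metabolite formed in vivo.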

[4] = Half life in Sprague-Dawley rat at 1 mg/kg, iv; type: ADME, organism-based; set-up: dose 1 mg/kg, route intravenous; conditions: in vivo
How it was run: (§1)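 Sprague–Dawley rats; intravenous dose of 1 mg/kg given as a solution in EtOH/PEG400/water (10:50:40).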

[5] = Volume of distribution at steady state in Sprague-Dawley rat at 1 mg/kg, iv; type: ADME, organism-based; set-up: dose 1 mg/kg, route intravenous; conditions: in vivo, read-out: Vdss; how it was run: as §1
[6] = Clearance in Sprague-Dawley rat at 1 mg/kg, iv; type: ADME, organism-based; set-up: dose 1 mg/kg, route intravenous; conditions: in vivo; how it was run: as §1
[7] = Bioavailability in Sprague-Dawley rat at 1 mg/kg, iv; type: ADME, organism-based; conditions: in vivo; how it was run: as §1

N#Cc1ccc2nc(-c3ccc(-c4ccc(O[C@H]5CC[C@@H](C(=O)O)CC5)nc4)nc3)[nH]c2c1
IC50 [1]: 36 nM
IC50 [2]: 3.2 nM

CS(=O)(=O)c1ccc2nc(-c3ccc(-c4ccc(O[C@H]5CC[C@H](C(=O)O)CC5)nc4)nc3)[nH]c2c1
IC50 [1]: 727 nM
IC50 [2]: 137 nM

O=C(O)[C@H]1CC[C@H](Oc2ccc(-c3ccc(-c4nc5cc(F)c(F)cc5[nH]4)cn3)cn2)CC1
IC50 [1]: 4.3 nM
IC50 [2]: 1.3 nM

O=C(O)[C@H]1CC[C@H](Oc2ccc(-c3ccc(-c4nc5cc(C(F)(F)F)ccc5[nH]4)cn3)cn2)CC1
Activity (Mus musculus): 84%
IC50 [1]: 4.4 nM
logD [3]: 1.72
IC50 [2]: 3 nM

O=C(O)[C@H]1CC[C@@H](Oc2ccc(-c3ccc(-c4nc5ccc(OC(F)(F)F)cc5[nH]4)cn3)cn2)CC1
IC50 [1]: 4.6 nM
IC50 [2]: 3.9 nM

CS(=O)(=O)c1ccc2nc(-c3ccc(-c4ccc(O[C@H]5CC[C@@H](C(=O)O)CC5)nc4)nc3)[nH]c2c1
IC50 [1]: 358 nM
IC50 [2]: 101 nM

O=C(O)[C@H]1CC[C@@H](Oc2ccc(-c3ccc(-c4nc5ccc(Cl)cc5[nH]4)cn3)cn2)CC1
AUC/dose (Rattus norvegicus): 2.4 µM·h/mg/kg
half-life [4]: 3.7 h
Vd [5]: 0.34 L/kg
clearance [6]: 3 mL/min/kg
bioavailability [7]: 19%
Activity (Mus musculus): 144%
IC50 [1]: 3.7 nM
logD [3]: 1.42
IC50 [2]: 2.1 nM

O=C(O)[C@H]1CC[C@@H](Oc2ccc(-c3ccc(-c4nc5cc(C(F)(F)F)ccc5[nH]4)cn3)cn2)CC1
Activity (Mus musculus): 84%
IC50 [1]: 2.2 nM
logD [3]: 1.62
IC50 [2]: 1.7 nM

O=C(O)C[C@H]1CC[C@H](c2ccc(-c3ccc(-c4nc5cc(Cl)ccc5[nH]4)cn3)cc2)CC1
IC50 [1]: 1 nM
logD [3]: 1.8
IC50 [2]: 1.1 nM

N#Cc1ccc2nc(-c3ccc(-c4ccc(O[C@H]5CC[C@H](C(=O)O)CC5)nc4)nc3)[nH]c2c1
IC50 [1]: 96 nM
IC50 [2]: 6 nM
